The source made the active and inactive calls.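 The calls were made as follows, unless noted: active = viability at or under a set limit in both replicates, limit being median viability minus 3 SD (cut at about 48% in these data, passing the limit was not always enough); inconclusive = at or under the limit in just one replicate; inactive = at or above the limit in both replicates.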
Key:
[1] = reducers of endogenous Her2 protein level, primary screen, SKBR3 breast tumor cells, AlphaScreen, ATP viability (AID 461;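 active = Her2 level under about 52% in both replicate screens, with viability over 70% of control, limit read from the data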;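 as to Her2 level: lower value means less Her2 protein in the cells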;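 as to viability: percent of carrier control wells set as 100% viability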); conditions: 18-24 h, measured here: SKBR3 viability, ATP luminescence, at 10 µM
[2] = target: Receptor tyrosine-protein kinase erbB-2 (Homo sapiens) (UniProt P04626); assay: as above; conditions: 18-24 h, at 10 µM, stronger effect = lower value
[3] = SK-BR-3 cell growth inhibitors, pilot screen, 24 h, human (AID 572;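 active = viability at or below 10% of carrier control in both of two separate runs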;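 also: compound exposure lasted between 18 and 24 h rather than exactly 24 h; 100% = carrier-treated control wells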); conditions: SK-BR-3 viability, CellTiter-Glo luminescence, at 10 µM, stronger effect = lower value
[4] = HUVEC growth inhibition – cell-based, human, primary screen (AID 575;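 active = viability at or below 30% in both replicate assays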;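 also: 100% = median of untreated cell wells with 0.1% DMSO on each plate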); conditions: HUVEC proliferation, CellTiter-Glo luminescence, 72 h; at 10 µM; stronger effect = lower value
Summary of the method: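 Assay system: Primary human umbilical vein endothelial cells | Quantity: 1250 cells per well | Medium: Supplemented EBM, 2% fetal bovine serum | Detection: CellTiter-Glo luminescence measuring cellular ATP | Read-out: % viability vs DMSO wells | Plate: Collagen-coated 384-well format | Times: 72 h exposure, 37 °C, 5% CO2, 30 min RT equilibration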

[5] = growth inhibitors of H69AR lung tumor, primary screen, human, duplicate replicates (AID 580); conditions: H69AR lung tumor cells viability, ATP luminescence, 72 h; at 10 µM; stronger effect = lower value;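 also: 100% = mean luminescence of untreated wells and 0% = no signal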
[6] = reversal of MRP1-mediated doxorubicin resistance, pilot screen, H69AR cells, doxorubicin co-treatment (AID 601;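 active = viability loss from added drug above about 55%, and viability with drug at most 40%, in both replicates, limit read from the data, passing the limit was not always enough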); conditions: CellTiter-Glo, 72 h, at 10 µM; for differential viability (reversal): stronger effect = higher value
[7] = 384-well plate pilot, post-Golgi transport modulator project, inhibition of yeast transport mutant growth (AID 636; in the data active = inhibition above about 31%); conditions: absorbance 615 nm, about 18 h, stronger effect = higher value
[8] = growth suppression of yeast trafficking mutant, preliminary HTS, modulators of trafficking downstream of Golgi apparatus project, 1536-format plate, OD 615 nm (AID 637; in the data active = inhibition above about 30%); conditions: yeast transport mutant growth, absorbance 615 nm, 18 h; stronger effect = higher value
[9] = H69AR cells + 2 uM doxorubicin, measured here: viability with 2 uM doxorubicin, stronger effect = lower value
[10] = H69AR cells, compound alone cytotoxicity

Chain of Receptor tyrosine-protein kinase erbB-2 (Homo sapiens) (P04626 whole entry, looked up): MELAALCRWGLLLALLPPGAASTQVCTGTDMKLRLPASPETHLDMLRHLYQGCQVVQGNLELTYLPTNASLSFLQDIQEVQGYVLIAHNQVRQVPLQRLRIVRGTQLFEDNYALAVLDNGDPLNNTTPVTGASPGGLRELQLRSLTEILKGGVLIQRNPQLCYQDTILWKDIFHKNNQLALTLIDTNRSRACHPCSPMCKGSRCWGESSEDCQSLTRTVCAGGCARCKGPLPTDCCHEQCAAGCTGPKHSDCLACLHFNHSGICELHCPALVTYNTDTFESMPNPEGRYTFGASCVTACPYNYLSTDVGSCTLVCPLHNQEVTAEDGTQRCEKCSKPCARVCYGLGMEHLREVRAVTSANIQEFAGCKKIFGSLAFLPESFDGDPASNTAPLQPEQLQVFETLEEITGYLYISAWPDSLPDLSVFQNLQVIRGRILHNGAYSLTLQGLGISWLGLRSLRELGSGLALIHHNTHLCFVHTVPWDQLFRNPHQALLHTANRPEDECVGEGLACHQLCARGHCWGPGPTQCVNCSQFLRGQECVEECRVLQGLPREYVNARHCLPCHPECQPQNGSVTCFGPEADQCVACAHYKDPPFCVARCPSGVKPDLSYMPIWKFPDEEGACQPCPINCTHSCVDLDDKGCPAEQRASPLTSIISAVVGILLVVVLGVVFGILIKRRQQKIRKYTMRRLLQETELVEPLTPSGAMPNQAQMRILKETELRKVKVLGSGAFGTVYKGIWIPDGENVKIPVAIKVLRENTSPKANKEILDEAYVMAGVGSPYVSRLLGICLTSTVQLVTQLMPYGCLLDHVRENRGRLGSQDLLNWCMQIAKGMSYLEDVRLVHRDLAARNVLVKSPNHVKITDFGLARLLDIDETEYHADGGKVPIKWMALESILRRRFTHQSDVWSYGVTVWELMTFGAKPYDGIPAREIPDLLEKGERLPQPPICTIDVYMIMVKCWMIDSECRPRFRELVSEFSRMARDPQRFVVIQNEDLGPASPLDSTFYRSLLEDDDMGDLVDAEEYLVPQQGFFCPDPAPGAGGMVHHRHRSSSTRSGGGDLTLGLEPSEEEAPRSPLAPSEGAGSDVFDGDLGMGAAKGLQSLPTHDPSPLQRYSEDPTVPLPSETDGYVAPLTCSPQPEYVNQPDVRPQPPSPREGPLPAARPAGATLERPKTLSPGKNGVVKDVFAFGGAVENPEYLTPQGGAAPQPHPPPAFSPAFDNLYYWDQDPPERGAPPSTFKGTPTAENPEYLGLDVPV

SMILES	viability [1] [%]	Her2 level [2]	viability [3]	viability [4]	viability [5]	differential viability (reversal) ([6]; H69AR cells + 2 uM doxorubicin)	viability [6, 9] [%]	viability [6, 10] [%]	inhibition [7]	inhibition [8]
c1nnc(NC2=NCCCCC2)s1	91.5	112% (inactive)	91.5% (inactive)	109% (inactive)	101% (inactive)	2.23% (inactive)	98.5	101	-2.16% (inactive)	-7.5% (inactive)
Cc1cc(C)c2c(N)c(C(=O)N3CCN(c4ncccn4)CC3)sc2n1	104	96.5% (inactive)	104% (inactive)	98.2% (inactive)	101% (inactive)	0.855% (inactive)	101	101	-5.53% (inactive)	0.49% (inactive)
CC(C)CNC(=O)c1ccccc1NC(=O)c1ccc(CN2CCOCC2)cc1	92.5	96% (inactive)	92.5% (inactive)	106% (inactive)	99.6% (inactive)	11.9% (inactive)	87.7	99.6	-5.68% (inactive)	1.8% (inactive)
O=c1c2ccccc2cnn1-c1nc2ccccc2s1	91	73% (inactive)	91% (inactive)	63.6% (inactive)	81.6% (inactive)	0.15% (inactive)	81.4	81.6	-7.3% (inactive)	-3.33% (inactive)
CCOc1ccc(C(=O)CN2CCN(S(=O)(=O)c3ccc(OC)cc3)CC2)cc1	99.5	88% (inactive)	99.5% (inactive)	91.2% (inactive)	86.7% (inactive)	-8.05% (inactive)	94.7	86.7	-3.68% (inactive)	-8.33% (inactive)
CCOC(=O)N1CCN(c2c(N3CCN(c4ccccn4)CC3)c(=O)c2=O)CC1	104	103% (inactive)	104% (inactive)	95.4% (inactive)	92.5% (inactive)	9.85% (inactive)	82.6	92.5	-2.67% (inactive)	-2.79% (inactive)
CCNC(=O)Cn1cnc2c1c(=O)n(C)c(=O)n2C	108	108% (inactive)	108% (inactive)	112% (inactive)	96.2% (inactive)	-1.97% (inactive)	98.2	96.2	-4.74% (inactive)	5.25% (inactive)
Cc1c(C(=O)NCc2ccccc2)oc2c1C(=O)CCC2	72	93.5% (inactive)	72% (inactive)	75.2% (inactive)	99.2% (inactive)	15.6% (inactive)	83.6	99.2	-4.87% (inactive)	5.67% (inactive)
CCOc1cc(C2C(C(=O)c3ccccc3)=C(C(=O)OC)Nc3nnnn32)ccc1O (stereo not given)	113	96% (inactive)	113% (inactive)	91.6% (inactive)	97.6% (inactive)	16.4% (inactive)	81.2	97.6	-1.84% (inactive)	-5.45% (inactive)
CCC(c1nnnn1CCOC)N(Cc1ccc(C)cc1)Cc1cc2cc(OC)ccc2[nH]c1=O (stereo not given)	115	89% (inactive)	115% (inactive)	71.9% (inactive)	72.5% (inactive)	7.76% (inactive)	64.7	72.5	-3.03% (inactive)	-1.77% (inactive)
Cc1[nH]c(=O)[nH]c(=O)c1S(=O)(=O)N1CCCC(C(=O)NCc2ccco2)C1 (stereo not given)	102	80% (inactive)	102% (inactive)	96.3% (inactive)	86.4% (inactive)	-1.73% (inactive)	88.1	86.4	-3.82% (inactive)	0.67% (inactive)
C=CCn1c(COc2ccccc2F)nnc1SCC(=O)N1CC(=O)Nc2ccccc21	92	104% (inactive)	92% (inactive)	109% (inactive)	92.2% (inactive)	2.88% (inactive)	89.3	92.2	-4.46% (inactive)	51.5% (active)
COc1ccccc1C1c2c(oc3ccc(Cl)cc3c2=O)C(=O)N1c1cc(C)on1 (stereo not given)	86.5	82.5% (inactive)	86.5% (inactive)	70.7% (inactive)	72.2% (inactive)	-3.51% (inactive)	75.7	72.2	-2.93% (inactive)	8.71% (inactive)
O=C(CN(C(=O)CCNC(=O)c1ccco1)c1ccccc1)NC1CCCC1	93	112% (inactive)	93% (inactive)	103% (inactive)	93.5% (inactive)	-5.44% (inactive)	98.9	93.5	2.53% (inactive)	33.5% (active)
Cc1ccc(C(=O)N2CCN(C(=O)c3ccc(C)c(C)c3)C(C)C2)cc1C (stereo not given)	84.5	81% (inactive)	84.5% (inactive)	97.5% (inactive)	82.2% (inactive)	12.2% (inactive)	70	82.2	-4.61% (inactive)	-1.67% (inactive)
COC(=O)Nc1nc2c(C)cccc2s1	114	88% (inactive)	114% (inactive)	56.1% (inactive)	85.4% (inactive)	11.9% (inactive)	73.5	85.4	1.18% (inactive)	8.33% (inactive)
